Reference: ChEMBL document CHEMBL5712072, “Epigenetic targeting of Hedgehog pathway transcriptional output through BET bromodomain inhibition” (Nat Med, 2014)
Calls of active or inactive are those of the source. The rule behind the calls is not given here.

Legend:
[1] = test system: MEF; assay: Downregulation of Gli transcription in Sufu-/- MEF cells by immunoblot analysis; assay type: functional, cell-based; conditions: Mus musculus
Procedure, shortened: (§1)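 Sufu−/− MEFs exposed to DMSO or 1 uM of JQ1, GDC-0449, LDE225 or SANT-1; RIPA lysis 30min on ice, cleared 13000rpm 15min 4°C; SDS-PAGE immunoblot with anti-GLI1, β-tubulin as loading control.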

[2] = test system: MEF; assay: Downregulation of Gli1 protein expression in Sufu-/- MEF cells by immunoblot analysis; assay type: functional, cell-based; conditions: Mus musculus; procedure, shortened: as §1
[3] = biological target: Zinc finger protein GLI2 (Homo sapiens) (UniProt P10070); assay: Inhibition of human GLI2 expressed in Hh-Light2 cells assessed as reduction in Gli1 mRNA expression level by qRT-PCR analysis; assay type: cell-based
Zinc finger protein GLI2 (Homo sapiens), sequence (P10070 whole entry, the tested form may be a part): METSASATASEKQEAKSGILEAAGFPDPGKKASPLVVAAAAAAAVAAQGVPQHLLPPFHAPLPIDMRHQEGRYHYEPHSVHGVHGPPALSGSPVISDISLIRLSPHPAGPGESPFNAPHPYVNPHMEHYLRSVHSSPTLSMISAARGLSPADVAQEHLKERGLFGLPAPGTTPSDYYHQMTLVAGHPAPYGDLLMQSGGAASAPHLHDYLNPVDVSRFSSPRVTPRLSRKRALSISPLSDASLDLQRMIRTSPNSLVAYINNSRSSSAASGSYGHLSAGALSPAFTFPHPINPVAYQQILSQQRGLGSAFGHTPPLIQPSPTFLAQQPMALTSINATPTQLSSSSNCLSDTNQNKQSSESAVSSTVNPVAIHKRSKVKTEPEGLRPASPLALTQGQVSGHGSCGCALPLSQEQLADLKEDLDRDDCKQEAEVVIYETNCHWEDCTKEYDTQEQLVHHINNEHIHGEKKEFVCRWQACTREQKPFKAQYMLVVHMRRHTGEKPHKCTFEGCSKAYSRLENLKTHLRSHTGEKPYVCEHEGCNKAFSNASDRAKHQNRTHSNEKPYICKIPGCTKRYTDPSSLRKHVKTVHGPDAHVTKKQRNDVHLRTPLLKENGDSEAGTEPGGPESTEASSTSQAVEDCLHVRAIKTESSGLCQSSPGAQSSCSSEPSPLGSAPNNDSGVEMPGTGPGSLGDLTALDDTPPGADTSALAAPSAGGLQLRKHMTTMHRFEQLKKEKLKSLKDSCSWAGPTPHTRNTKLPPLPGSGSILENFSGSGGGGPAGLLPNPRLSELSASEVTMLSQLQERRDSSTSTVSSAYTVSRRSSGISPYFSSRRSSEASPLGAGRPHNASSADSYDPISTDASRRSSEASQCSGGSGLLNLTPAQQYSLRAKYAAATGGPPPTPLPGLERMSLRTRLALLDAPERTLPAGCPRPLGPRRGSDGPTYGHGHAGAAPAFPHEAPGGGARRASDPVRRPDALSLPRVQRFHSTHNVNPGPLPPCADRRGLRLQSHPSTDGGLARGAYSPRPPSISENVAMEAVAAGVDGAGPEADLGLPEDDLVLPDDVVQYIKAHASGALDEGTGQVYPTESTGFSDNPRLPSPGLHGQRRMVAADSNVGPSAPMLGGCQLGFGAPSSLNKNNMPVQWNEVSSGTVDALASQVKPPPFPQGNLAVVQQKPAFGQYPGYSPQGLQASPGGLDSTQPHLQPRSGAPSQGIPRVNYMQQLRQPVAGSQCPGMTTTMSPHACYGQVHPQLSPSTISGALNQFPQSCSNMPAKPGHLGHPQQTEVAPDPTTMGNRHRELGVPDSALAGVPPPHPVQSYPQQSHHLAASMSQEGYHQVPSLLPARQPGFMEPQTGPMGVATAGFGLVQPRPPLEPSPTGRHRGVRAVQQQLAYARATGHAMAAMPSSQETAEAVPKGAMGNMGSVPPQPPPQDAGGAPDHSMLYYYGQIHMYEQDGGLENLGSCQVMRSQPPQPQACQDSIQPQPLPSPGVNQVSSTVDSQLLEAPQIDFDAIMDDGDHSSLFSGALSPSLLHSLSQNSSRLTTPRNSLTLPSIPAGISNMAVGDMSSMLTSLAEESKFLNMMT
Procedure, shortened: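 Hh-Light2 cells transiently transfected (Turbofect) with full-length murine HA-Gli2-FL or N-terminally truncated human Myc-GLI2-DN; drugs (1 uM JQ1, GDC-0449, LDE225 or SANT-1) added 24hr post-transfection; Gli1 mRNA by SYBR Green qRT-PCR; mean of triplicates ± SD.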

[4] = test system: Medulloblastoma cell; assay: Antiproliferative activity against in […] medulloblastoma cells expressing SmoWT-MB cells from mouse assessed as cell proliferation by EdU analysis; assay type: functional, cell-based
Procedure, shortened: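 SmoWT-MB cells given 0.1uM GDC-0449 or LDE225 (or JQ1 1 uM); 10uM EdU added for final 6-8hrs; EdU+ cells detected by Click-iT flow cytometry or imaging, DAPI counterstain; proliferation index = EdU+/DAPI+ cells; group means ± SD.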

[5] = test system: Medulloblastoma cell; assay: Antitumor activity in […] medulloblastoma cells expressing SmoD477G mutant […] in NSG mouse assessed as reduction in tumor growth at 100 mg/kg/day, po; assay type: functional, organism-based
[6] = test system: Medulloblastoma cell; assay: Antitumor activity in […] medulloblastoma expressing wildtype SMO […] in NSG mouse assessed as reduction in tumor growth at 100 mg/kg/day, po; assay type: functional, organism-based
Procedure, shortened: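 Flank allografts: 2x10e6 SmoWT-MB cells per flank (both flanks) in 4-6 week NSG mice; randomized after engraftment to vehicle, GDC-0449 100 mg/kg PO qd or JQ1 50 mg/kg IP qd, dosed until euthanasia required; caliper tumor measurement; group means ± S.E.M.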

[7] = test system: Medulloblastoma cell; assay: Induction of apoptosis in human wildtype SMO expressing medulloblastoma cells assessed as viable cells by annexin-V/PI staining based flow cytometric analysis (reference value: 74.9%); assay type: functional
[8] = test system: Medulloblastoma cell; assay: Induction of apoptosis in human wildtype SMO expressing medulloblastoma cells assessed as early apoptotic cells by annexin-V/PI staining based flow cytometric analysis (reference value: 0.59%); assay type: functional
[9] = biological target: Bromodomain-containing protein 4 (Mus musculus) (UniProt Q9ESU6); assay: Inhibition of BRD4 in mouse Hh-Light2 cells assessed as Gli1 mRNA level by qRT-PCR analysis
[10] = biological target: Bromodomain-containing protein 4 (Mus musculus) (UniProt Q9ESU6); assay: Inhibition of BRD4 in mouse Hh-Light2 cells assessed as inhibition in Gli1 protein level by immunoblot analysis
[11] = test system: Medulloblastoma cell; assay: Induction of apoptosis in mouse wildtype SMO expressing medulloblastoma cells assessed as necrotic cells by annexin-V/PI staining based flow cytometric analysis (reference value: 22%)
[12] = test system: Medulloblastoma cell; assay: Induction of apoptosis in mouse wildtype SMO expressing medulloblastoma cells assessed as late apoptotic cells by annexin-V/PI staining based flow cytometric analysis (reference value: 2.5%)
[13] = test system: Basal cell carcinoma cell (Mus musculus); assay: Antitumor activity in mouse basal cell carcinoma allografted in mouse assessed as reduction in tumor growth at 100 mg/kg/day, ip

Row | inhibition [3] | inhibition [9] | inhibition [10] | Compound | Activity [1] | Activity [2] | Activity [4] | Activity [5] | Activity [6] | Activity [7] | Activity [8] | Activity [11] | Activity [12] | Activity [13]
1 | inactive | Active | Active | CS(=O)(=O)c1ccc(C(=O)Nc2ccc(Cl)c(-c3ccccn3)c2)c(Cl)c1 [VISMODEGIB] | inactive | inactive | Active | inactive | Active | 40.8% | 1.01% | 51.2% | 6.98% | –
2 | inactive | Active | Active | Cc1c(C(=O)Nc2ccc(N3C[C@@H](C)O[C@@H](C)C3)nc2)cccc1-c1ccc(OC(F)(F)F)cc1 [SONIDEGIB] | inactive | inactive | Active | – | – | 33% | 1.09% | 58.8% | 7.15% | –
3 | – | – | – | CNCc1ccc(C)c(NC(=O)c2ccc(Nc3nc(-c4ccccc4)c4ccccc4n3)cc2)c1 | – | – | – | – | – | – | – | – | – | Active
